The RNAGym collection of RNA variant scans (doi:10.1126/science.aae0568)
Fewer inactive variants are shown than the library holds.

B1: tRNA (parent)
chain: GUUCCGUUGGCGUAAUGGUAACGCGUCUCCCUCCUAAGGAGAAGACUGCGGGUUCGAGUCCCGUACGGAACG

Variants of: B1
Assay: yeast fitness relative to wild type (ratio to wild type); higher = fitter; tRNA-Arg(CCU), competitive growth, 37 C, YPD
In short: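 Changes in genotype frequencies gave Darwinian fitness relative to wild type. Frequencies were read by 100-nucleotide paired-end sequencing of gene amplicons before and after pooled Saccharomyces cerevisiae strains, carrying tRNA-Arg(CCU) gene variants at the native locus, were competed in YPD at 37°C for 24 hours in six replicates. A genotype was kept only with ≥ 100 starting reads, and estimates < 0.5 were set to 0.5.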

Row | Variant | yeast fitness
1 | C5A C55U | 0.707
2 | C5A C27A C34G U59C | 0.539
3 | C5A G17C G58C | ≤ 0.5
4 | C5A G23C G48C C61A | ≤ 0.5
5 | C5A C46A G56C A70G | ≤ 0.5
6 | C5A G12A C33G A57U | ≤ 0.5
7 | C5A G17A A42G G56A | ≤ 0.5
8 | C5A U13A C30G A69C | ≤ 0.5
9 | C5A C24G C62A | ≤ 0.5
10 | C5A C24U A36C | ≤ 0.5
11 | C5A G39A C49U G56C | ≤ 0.5
12 | C5A C34A C46U | 0.553
13 | C5A G25A C33A A40U A69U | ≤ 0.5
14 | C5A C24A U26G A43C A69U | ≤ 0.5
15 | C5A C27U G39C C49U C55U | ≤ 0.5
16 | C5A G63A C66U | 0.651
17 | C5A U16A A45U | 0.593
18 | C5A C33G A40G | 0.521
19 | C5A C24G C29G A40C | ≤ 0.5
20 | C5A C22A C24A U26C | ≤ 0.5
21 | C5A C31G A37G | 0.538
22 | C5A C11U U13G C29G C33A C46A | 0.575
23 | C5A G23A C46U G50C C61A A70C | ≤ 0.5
24 | C5A U7C C22G C24U A37C G51C C55U U59G | ≤ 0.5

Row | Variant | yeast fitness
25 | C5A C30U U59C C62A | ≤ 0.5
26 | C5A C55A G56C | ≤ 0.5
27 | C5A C24G A36C A70C | ≤ 0.5
28 | C5A G39C G63A | ≤ 0.5
29 | C5A G10C U26C G39C C61U | ≤ 0.5
30 | C5A C31U U35C G50A | 0.565
31 | C5A C24G | 0.621
32 | C5A C24U | 0.71
33 | C5A C24U G67U A69C | 0.517
34 | C5A C30A A57G | 0.565
35 | C5A G17C A57G C66U | ≤ 0.5
36 | C5A C34A A40U A43G C62U | ≤ 0.5
37 | C5A G17C G18C C60U | ≤ 0.5
38 | C5A G10C U19C C24G | ≤ 0.5
39 | C5A G10C G17A A40U U54A | ≤ 0.5
40 | C5A C46U C55U | 0.763
41 | C5A C29A A45U C62G C66G | ≤ 0.5
42 | C5A G9A U32C | 0.602
43 | C5A C31G A42G | ≤ 0.5
44 | C5A U13G C24G C31A | 0.514
45 | C5A U8C U35C G44A G48C C55G A69U | ≤ 0.5
46 | C5A U19A | 0.843
47 | C5A G12A G50C | ≤ 0.5
48 | C5A G17C C27U A57C | ≤ 0.5

Row | Variant | yeast fitness
49 | C5A C31U G68A | 0.639
50 | C5A C22U C27G C30G A57U | ≤ 0.5
51 | C5A C46A G56C | ≤ 0.5
52 | C5A C31U A40G C49U A70U | ≤ 0.5
53 | C5A C22G C29G C31G C61A | 0.529
54 | C5A U16C C33U G63C | ≤ 0.5
55 | C5A G63C | 0.761
56 | C5A C11G G17A A37U C49A | ≤ 0.5
57 | C5A G44A | 0.716
58 | C5A G44C | 0.8
59 | C5A C34G U53A | ≤ 0.5
60 | C5A G38A C62U | 0.639
61 | C5A G50A | 0.87
62 | C5A C22U U53C U59G C61G C62U | ≤ 0.5
63 | C5A U13A U59A U64G | ≤ 0.5
64 | C5A U13G U32A A42U G52A U54A C60G | 0.649
65 | C5A G44C U54C | 0.556
66 | C5A G48C C62U | 0.629
67 | C5A C29A A57G | ≤ 0.5
68 | C5A C60U C66U | ≤ 0.5
69 | C5A C11U | 0.856
70 | C5A U8G A37U G51A G52C A57G U59C | 0.52
71 | C5A C24U A36C C66U | ≤ 0.5
72 | C5A C22U C31G C60A | ≤ 0.5

Row | Variant | yeast fitness
73 | C5A U13C C29U | ≤ 0.5
74 | C5A C30A | 0.767
75 | C5A C30G | 0.608
76 | C5A G6A | 0.808
77 | C5A C11U C31G | 0.558
78 | C5A U7C U19A G38C A42G C49G C55A A57C | ≤ 0.5
79 | C5A U16C A42U | 0.672
80 | C5A C29G G41A A43U | 0.659
81 | C5A U8C G52A G58C | ≤ 0.5
82 | C5A C46A A69U | 0.738
83 | C5A C30A A36U G41C G51C | 0.65
84 | C5A G38C G51A G58A | 0.506
85 | C5A G39A U59A | ≤ 0.5
86 | C5A C11G A42U U53A | ≤ 0.5
87 | C5A G18A A69U | ≤ 0.5
88 | C5A U19A A57U | 0.561
89 | C5A C30G C31G U32C G63A | ≤ 0.5
90 | C5A G17A G67C | 0.662
91 | C5A C34A | 0.606
92 | C5A C34G | 0.589
93 | C5A C33A A65U | ≤ 0.5
94 | C5A C31U C55U | 0.6
95 | C5A G6C C11G C22U C46U G56A | ≤ 0.5
96 | C5A C27A U28G | 0.617

Row | Variant | yeast fitness
97 | C5A U16C U59G C66U | 0.533
98 | C5A G12A C33G | 0.646
99 | C5A C31A C46A G50C | ≤ 0.5
100 | C5A C34U A40G | 0.727
101 | C5A G10A G39A U53G | ≤ 0.5
102 | C5A C11G C29U A36U G50C U54G | ≤ 0.5
103 | C5A G38C A42G | 0.582
104 | C5A G18C | 0.569
105 | C5A G17C G18C C61G | ≤ 0.5
106 | C5A G9C U47G G68U | ≤ 0.5
107 | C5A U7C | 0.655
108 | C5A U7A | 0.636
109 | C5A C31U G58C U64C A70G | 0.576
110 | C5A C31G C46A | 0.54
111 | C5A U8G U19C A37U G51A G52C U59C | ≤ 0.5
112 | C5A G48C G51C U53A C66A | 0.559
113 | C5A G18A C30U G48C G68C | 0.54
114 | C5A G68C | 0.802
115 | C5A G68A | 0.82
116 | C5A C27U C46U | 0.739
117 | C5A G18C G67C | 0.561
118 | C5A C22G U26A A57C G67A A69U | ≤ 0.5
119 | C5A U13A A70C | ≤ 0.5
120 | C5A C30U U35A A42G C61U G63A | 0.538

Row | Variant | yeast fitness
121 | C5A G18C G50C C60G A70G | ≤ 0.5
122 | C5A G12A | 0.788
123 | C5A C22G C29A A43U | 0.574
124 | C5A C11G G41C C66U | ≤ 0.5
125 | C5A U8C G38A C62G | 0.643
126 | C5A G25C C30U | 0.576
127 | C5A C30U C62G G68A | ≤ 0.5
128 | C5A G51A C61G | ≤ 0.5
129 | C5A G44C G48A G51A | 0.609
130 | C5A G25C A57C G67A A69U | 0.525
131 | C5A G41A | 0.873
132 | C5A G23A C24U U47A | ≤ 0.5
133 | C5A G9C A36U G50A | 0.536
134 | C5A G52C G67U A69U | ≤ 0.5
135 | C5A C34G G58A G67A | ≤ 0.5
136 | C5A G17C A57C A70U | ≤ 0.5
137 | C5A G6A U7A A43U G44A C46A G63A G68C A69G | 0.532
138 | C5A C27U G39A A40G | 0.577
139 | C5A G23A C24U | 0.561
140 | C5A G10C U26C | 0.518
141 | C5A C33G A65U | ≤ 0.5
142 | C5A C22U C27G C30G A45U C62A | ≤ 0.5
143 | C5A G67A | 0.933
144 | C5A C29U A36U C66U G67A | ≤ 0.5

Row | Variant | yeast fitness
145 | C5A G12A U35G A69C | ≤ 0.5
146 | C5A U8C A21G A45C U47G G56C | ≤ 0.5
147 | C5A U8C C11A A15G C27U A42U C61A C62U | 0.502
148 | C5A C34U C61G | ≤ 0.5
149 | C5A G58C | 0.867
150 | C5A G58A | 0.909
151 | C5A C24G G56A C62A | ≤ 0.5
152 | C5A C24U U35C | ≤ 0.5
153 | C5A C62U A69C | 0.738
154 | C5A G12A A45G G67A | ≤ 0.5
155 | C5A C34U A36C A40C | ≤ 0.5
156 | C5A C61U | 0.966
157 | C5A C24U C62A A69C | ≤ 0.5
158 | C5A C33U G56A | ≤ 0.5
159 | C5A C27U G39C C49U | 0.526
160 | C5A C11U G18C U19A C27A C33A C61G A70G | ≤ 0.5
161 | C5A C24U G25C C30G G50C G56A A65U | ≤ 0.5
162 | C5A C24G A65U | 0.694
163 | C5A C11U C30A A57G | ≤ 0.5
164 | C5A U13A A45C A69C | 0.542
165 | C5A C11G C33A G38A C46G A70U | ≤ 0.5
166 | C5A C49U A65U G67C | ≤ 0.5
167 | C5A G12A C60G | ≤ 0.5
